Columns and labels:
[1] = Metabolic stability in CD-1 mouse hepatocytes assessed as intrinsic clearance measured per million cells at 5 microM incubated upto 180 mins by LC/MS analysis; assay type: ADME, cell-based, Hepatocyte; conditions: read-out: CLH
Procedure, shortened: (§1)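 Cryopreserved hepatocytes from the listed species, in suspension at 200,000 cells/well in Williams Medium E with 2 mM L-glutamine and 25 mM HEPES. Compound final 5 µM in 0.5% DMSO, sampled at 0, 15, 60, 90 and 180 min. ACN precipitation, LC-MS. Hepatocyte-free medium served as negative control and 7-ethoxycoumarin as reference; duplicates.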

[2] = Metabolic stability in Sprague-Dawley rat hepatocytes assessed as intrinsic clearance measured per million cells at 5 microM incubated upto 180 mins by LC/MS analysis; assay type: ADME, cell-based, Hepatocyte; conditions: read-out: CLH; procedure, shortened: as §1
[3] = Metabolic stability in Beagle dog hepatocytes assessed as intrinsic clearance measured per million cells at 5 microM incubated upto 180 mins by LC/MS analysis; assay type: ADME, cell-based, Canis lupus familiaris, Hepatocyte; conditions: read-out: CLH; procedure, shortened: as §1
[4] = Metabolic stability in human hepatocytes assessed as intrinsic clearance measured per million cells at 5 microM incubated upto 180 mins by LC/MS analysis; assay type: ADME, cell-based, Hepatocyte; conditions: read-out: CLH; procedure, shortened: as §1
[5] = Metabolic stability in CD-1 mouse hepatocytes assessed as half life at 5 microM incubated upto 180 mins by LC/MS analysis; assay type: ADME, cell-based, Hepatocyte; procedure, shortened: as §1
[6] = Metabolic stability in Sprague-Dawley rat hepatocytes assessed as half life at 5 microM incubated upto 180 mins by LC/MS analysis; assay type: ADME, cell-based, Hepatocyte; procedure, shortened: as §1
[7] = Metabolic stability in Beagle dog hepatocytes assessed as half life at 5 microM incubated upto 180 mins by LC/MS analysis; assay type: ADME, cell-based, Canis lupus familiaris, Hepatocyte; procedure, shortened: as §1
[8] = Metabolic stability in human hepatocytes assessed as half life at 5 microM incubated upto 180 mins by LC/MS analysis; assay type: ADME, cell-based, Hepatocyte; procedure, shortened: as §1
[9] = target: T1, Phosphatidylinositol 4,5-bisphosphate 3-kinase catalytic subunit alpha isoform (Homo sapiens, UniProt P42336); test: Displacement of Alexa fluor 647-labeled kinase tracer 314 from recombinant N-terminal (His)6-tagged p110alpha (unknown origin) assessed as inhibition constant by TR-FRET based Lanthascreen kinase activity assay
[10] = target: T2, Serine/threonine-protein kinase mTOR (Homo sapiens, UniProt P42345); test: Displacement of Alexa fluor 647-labeled kinase tracer 314 from N-terminal GST-fused truncated recombinant human mTOR (1360 to 2549 residues) assessed as inhibition constant by TR-FRET based Lanthascreen kinase activity assay
[11] = target: T2, Serine/threonine-protein kinase mTOR; test: Binding affinity to DNA-tagged mTOR (unknown origin) assessed as dissociation constant by quantitative PCR analysis
Procedure, shortened: (§2)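 Competition binding: DNA-tagged kinases on immobilized ligand competed with an 11-point 3-fold dilution starting at 30 µM. Bound kinase quantified by qPCR of DNA tags. Kd fitted with the Hill equation (slope −1); duplicate experiments, mean reported.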

[12] = target: T1, Phosphatidylinositol 4,5-bisphosphate 3-kinase catalytic subunit alpha isoform; test: Binding affinity to DNA-tagged P13kalpha (unknown origin) assessed as dissociation constant by quantitative PCR analysis; procedure, shortened: as §2
[13] = target: Phosphatidylinositol 4,5-bisphosphate 3-kinase catalytic subunit beta isoform (Homo sapiens, UniProt P42338); test: Binding affinity to DNA-tagged P13kbeta (unknown origin) assessed as dissociation constant by quantitative PCR analysis; procedure, shortened: as §2
[14] = target: T3, Phosphatidylinositol 4,5-bisphosphate 3-kinase catalytic subunit delta isoform (Homo sapiens, UniProt O00329); test: Binding affinity to DNA-tagged P13kdelta (unknown origin) assessed as dissociation constant by quantitative PCR analysis; procedure, shortened: as §2
T3 sequence (O00329 whole entry): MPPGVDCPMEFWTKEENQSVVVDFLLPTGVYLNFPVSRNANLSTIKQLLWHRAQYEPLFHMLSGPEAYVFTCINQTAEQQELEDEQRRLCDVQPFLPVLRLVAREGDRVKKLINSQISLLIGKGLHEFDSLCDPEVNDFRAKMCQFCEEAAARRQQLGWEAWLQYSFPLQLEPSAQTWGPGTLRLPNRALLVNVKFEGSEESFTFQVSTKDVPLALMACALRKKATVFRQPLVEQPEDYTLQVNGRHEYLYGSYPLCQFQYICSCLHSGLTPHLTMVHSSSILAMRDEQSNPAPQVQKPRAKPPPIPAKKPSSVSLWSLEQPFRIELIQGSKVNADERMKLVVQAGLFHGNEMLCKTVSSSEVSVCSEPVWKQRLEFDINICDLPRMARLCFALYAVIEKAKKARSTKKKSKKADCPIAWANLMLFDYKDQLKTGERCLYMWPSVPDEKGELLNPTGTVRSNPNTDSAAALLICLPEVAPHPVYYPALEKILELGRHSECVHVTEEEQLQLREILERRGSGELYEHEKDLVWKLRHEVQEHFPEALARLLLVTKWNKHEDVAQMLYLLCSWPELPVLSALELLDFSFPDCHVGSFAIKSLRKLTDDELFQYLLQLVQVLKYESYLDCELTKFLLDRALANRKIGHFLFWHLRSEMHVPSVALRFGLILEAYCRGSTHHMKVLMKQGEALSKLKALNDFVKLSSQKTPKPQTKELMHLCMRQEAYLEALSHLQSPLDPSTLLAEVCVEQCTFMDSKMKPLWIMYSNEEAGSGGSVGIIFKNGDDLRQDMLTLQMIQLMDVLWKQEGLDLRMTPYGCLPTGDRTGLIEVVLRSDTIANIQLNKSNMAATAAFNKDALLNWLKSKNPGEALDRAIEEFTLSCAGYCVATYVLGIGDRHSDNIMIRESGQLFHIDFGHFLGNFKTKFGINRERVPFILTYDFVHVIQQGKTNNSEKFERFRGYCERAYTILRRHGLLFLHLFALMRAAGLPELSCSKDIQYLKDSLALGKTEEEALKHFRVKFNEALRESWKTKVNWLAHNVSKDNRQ

[15] = target: Phosphatidylinositol 4,5-bisphosphate 3-kinase catalytic subunit gamma isoform (Homo sapiens, UniProt P48736); test: Binding affinity to DNA-tagged P13kgamma (unknown origin) assessed as dissociation constant by quantitative PCR analysis; procedure, shortened: as §2
[16] = target: Phosphatidylinositol 4-kinase beta (Homo sapiens, UniProt Q9UBF8); test: Binding affinity to DNA-tagged P14kbeta (unknown origin) assessed as dissociation constant by quantitative PCR analysis; procedure, shortened: as §2
[17] = target: Phosphatidylinositol 3-kinase catalytic subunit type 3 (Homo sapiens, UniProt Q8NEB9); test: Binding affinity to DNA-tagged VPS34 (unknown origin) assessed as dissociation constant by quantitative PCR analysis; procedure, shortened: as §2
[18] = AUC (0 to 8 hrs) in Sprague-Dawley rat brain at 5 mg/kg, po administered as single dose and measured after 8 hrs by LC-MS analysis; assay type: ADME, organism-based; set-up: time 8 hrs, dose 5 mg/kg, route po; conditions: in vivo
Procedure, shortened: (§3)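 Male Sprague Dawley rats given a single oral dose of 5 mg/kg (5 mL/kg) in 20% Captisol, pH adjusted to 3. Three rats per time point (30 min, 2, 4, 8 h); heart-puncture blood into lithium-heparin, plasma separated, brain collected. Samples precipitated with acetonitrile containing diazepam internal standard, then LC-MS quantification.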

[19] = AUC (0 to 8 hrs) in Sprague-Dawley rat plasma at 5 mg/kg, po administered as single dose and measured after 8 hrs by LC-MS analysis; assay type: ADME, organism-based; set-up: dose 5 mg/kg, time 8 hrs, route po; procedure, shortened: as §3
[20] = Toxicity in Sprague-Dawley rat assessed as increase in insulin concentration at 5 mg/kg, po measured upto 8 hrs by ELISA; assay type: organism-based; conditions: in vivo
Procedure, shortened: (§4)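 Male SD rats dosed orally at 5 mg/kg in 20% Captisol, with vehicle controls. Plasma was taken by heart puncture at 30 min, 2, 4 and 8 h, three rats per point. Insulin was measured by rat/mouse insulin ELISA and glucose by colorimetric assay.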

[21] = Toxicity in Sprague-Dawley rat assessed as increase in glucose concentration at 5 mg/kg, po measured upto 8 hrs by glucose colorimetric assay; assay type: organism-based; conditions: in vivo; procedure, shortened: as §4
[22] = Metabolic stability in Sprague-Dawley rat hepatocytes assessed as parent compound remaining at 5 uM measured after 3 hrs by LC-MS analysis; assay type: ADME, cell-based, Hepatocyte; conditions: read-out: Stability; procedure, shortened: as §1
[23] = Metabolic stability in human hepatocytes assessed as parent compound remaining at 5 uM measured after 3 hrs by LC-MS analysis; assay type: ADME, cell-based, Hepatocyte; conditions: read-out: Stability; procedure, shortened: as §1
[24] = Metabolic stability in CD-1 mouse hepatocytes assessed as parent compound remaining at 5 uM measured after 3 hrs by LC-MS analysis; assay type: ADME, cell-based, Hepatocyte; conditions: read-out: Stability; procedure, shortened: as §1
[25] = Metabolic stability in Beagle dog hepatocytes assessed as parent compound remaining at 5 uM measured after 3 hrs by LC-MS analysis; assay type: ADME, cell-based, Canis lupus familiaris, Hepatocyte; conditions: read-out: Stability; procedure, shortened: as §1
CYP1A1 = target: T4, CYP1A1 (Homo sapiens, UniProt P04798); test: Stability of compound assessed as recombinant human CYP1A1-mediated drug metabolism by measuring compound remaining at 1 uM incubated for 60 mins by LC-MS analysis; assay type: ADME; conditions: read-out: Stability
T4 sequence (P04798 whole entry): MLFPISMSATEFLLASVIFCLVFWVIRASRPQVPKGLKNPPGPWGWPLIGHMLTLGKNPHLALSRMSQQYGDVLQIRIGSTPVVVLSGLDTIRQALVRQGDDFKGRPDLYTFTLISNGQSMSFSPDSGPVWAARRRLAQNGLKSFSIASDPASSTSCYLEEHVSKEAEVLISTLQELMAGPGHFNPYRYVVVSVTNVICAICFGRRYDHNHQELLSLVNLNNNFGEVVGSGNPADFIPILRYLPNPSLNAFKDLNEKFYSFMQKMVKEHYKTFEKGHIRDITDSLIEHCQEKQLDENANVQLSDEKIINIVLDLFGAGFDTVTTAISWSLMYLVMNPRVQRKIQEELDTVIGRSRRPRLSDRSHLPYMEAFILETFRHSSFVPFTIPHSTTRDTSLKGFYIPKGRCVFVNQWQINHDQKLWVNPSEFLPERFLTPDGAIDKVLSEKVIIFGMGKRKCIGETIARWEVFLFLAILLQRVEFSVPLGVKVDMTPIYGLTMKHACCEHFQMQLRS
Procedure, shortened: (§5)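 Recombinant human CYP1A1 or CYP1A2 Supersomes at 25 pmol/mL, with compound at 1 µM (0.25% DMSO) and an NADP+-regenerating cofactor mix, at 37 °C. Reactions stopped with ACN plus internal standard at 0 and 60 min. Controls: melatonin for CYP1A1 and phenacetin for CYP1A2, plus no-cofactor negatives. Duplicates.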

CYP1A2 = target: T5, CYP1A2 (Homo sapiens, UniProt P05177); test: Stability of compound assessed as recombinant human CYP1A2-mediated drug metabolism by measuring compound remaining at 1 uM incubated for 60 mins by LC-MS analysis; assay type: ADME; conditions: read-out: Stability; procedure, shortened: as §5
T5 sequence (P05177 whole entry): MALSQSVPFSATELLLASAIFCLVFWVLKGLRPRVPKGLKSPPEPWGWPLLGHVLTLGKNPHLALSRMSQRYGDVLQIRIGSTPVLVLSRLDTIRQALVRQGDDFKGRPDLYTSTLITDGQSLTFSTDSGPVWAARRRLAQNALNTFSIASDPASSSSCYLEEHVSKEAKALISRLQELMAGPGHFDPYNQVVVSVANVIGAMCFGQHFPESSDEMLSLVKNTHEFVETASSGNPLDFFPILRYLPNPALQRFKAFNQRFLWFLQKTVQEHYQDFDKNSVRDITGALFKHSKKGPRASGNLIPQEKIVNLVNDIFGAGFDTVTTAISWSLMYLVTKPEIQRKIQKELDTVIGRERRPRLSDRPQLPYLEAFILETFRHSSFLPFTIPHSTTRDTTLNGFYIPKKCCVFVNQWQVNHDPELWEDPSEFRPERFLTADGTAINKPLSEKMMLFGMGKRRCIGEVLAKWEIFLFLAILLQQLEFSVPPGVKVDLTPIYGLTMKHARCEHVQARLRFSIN

cells [26] = conditions: Homo sapiens, SK-OV-3, 1 h
cells [27] = conditions: Homo sapiens, SK-OV-3, 1 h; remark: listed apart in the source
VL51 = test: cells; conditions: Homo sapiens, VL51, 72 h
cells [28] = conditions: Homo sapiens, SSK41, 72 h
cells [29] = conditions: Homo sapiens, Karpas-1718, 72 h

T1 sequence (P42336 whole entry, the tested form may be a part, canonical isoform): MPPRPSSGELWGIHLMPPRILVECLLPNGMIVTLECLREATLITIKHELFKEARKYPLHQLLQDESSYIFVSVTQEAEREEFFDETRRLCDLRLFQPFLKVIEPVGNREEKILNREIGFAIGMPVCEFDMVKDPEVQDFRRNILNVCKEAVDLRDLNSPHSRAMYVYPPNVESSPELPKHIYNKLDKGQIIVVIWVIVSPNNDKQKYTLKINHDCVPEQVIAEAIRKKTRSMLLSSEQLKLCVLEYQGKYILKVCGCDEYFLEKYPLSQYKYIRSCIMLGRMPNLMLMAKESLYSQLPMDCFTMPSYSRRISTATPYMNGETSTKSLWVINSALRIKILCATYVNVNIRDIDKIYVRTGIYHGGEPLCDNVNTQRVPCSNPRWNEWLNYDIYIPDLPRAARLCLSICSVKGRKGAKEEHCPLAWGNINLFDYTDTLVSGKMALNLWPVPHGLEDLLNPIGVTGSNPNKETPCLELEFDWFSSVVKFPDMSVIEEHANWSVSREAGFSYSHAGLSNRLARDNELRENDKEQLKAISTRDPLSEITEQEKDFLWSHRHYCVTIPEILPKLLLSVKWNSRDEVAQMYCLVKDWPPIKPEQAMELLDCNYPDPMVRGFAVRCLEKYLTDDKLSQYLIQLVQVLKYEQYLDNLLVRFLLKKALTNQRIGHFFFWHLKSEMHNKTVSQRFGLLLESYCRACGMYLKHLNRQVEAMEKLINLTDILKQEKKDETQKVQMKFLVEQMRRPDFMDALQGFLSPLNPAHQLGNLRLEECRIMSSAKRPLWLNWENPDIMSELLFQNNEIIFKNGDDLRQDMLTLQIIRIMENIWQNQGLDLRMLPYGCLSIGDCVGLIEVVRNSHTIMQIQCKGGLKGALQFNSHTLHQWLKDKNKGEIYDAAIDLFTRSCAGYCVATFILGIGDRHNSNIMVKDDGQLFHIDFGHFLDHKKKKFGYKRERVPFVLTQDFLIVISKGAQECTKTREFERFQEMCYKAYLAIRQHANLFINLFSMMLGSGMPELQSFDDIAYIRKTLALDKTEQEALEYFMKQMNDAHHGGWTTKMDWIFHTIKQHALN
Phosphatidylinositol 4,5-bisphosphate 3-kinase catalytic subunit gamma isoform, sequence (P48736 whole entry, canonical isoform): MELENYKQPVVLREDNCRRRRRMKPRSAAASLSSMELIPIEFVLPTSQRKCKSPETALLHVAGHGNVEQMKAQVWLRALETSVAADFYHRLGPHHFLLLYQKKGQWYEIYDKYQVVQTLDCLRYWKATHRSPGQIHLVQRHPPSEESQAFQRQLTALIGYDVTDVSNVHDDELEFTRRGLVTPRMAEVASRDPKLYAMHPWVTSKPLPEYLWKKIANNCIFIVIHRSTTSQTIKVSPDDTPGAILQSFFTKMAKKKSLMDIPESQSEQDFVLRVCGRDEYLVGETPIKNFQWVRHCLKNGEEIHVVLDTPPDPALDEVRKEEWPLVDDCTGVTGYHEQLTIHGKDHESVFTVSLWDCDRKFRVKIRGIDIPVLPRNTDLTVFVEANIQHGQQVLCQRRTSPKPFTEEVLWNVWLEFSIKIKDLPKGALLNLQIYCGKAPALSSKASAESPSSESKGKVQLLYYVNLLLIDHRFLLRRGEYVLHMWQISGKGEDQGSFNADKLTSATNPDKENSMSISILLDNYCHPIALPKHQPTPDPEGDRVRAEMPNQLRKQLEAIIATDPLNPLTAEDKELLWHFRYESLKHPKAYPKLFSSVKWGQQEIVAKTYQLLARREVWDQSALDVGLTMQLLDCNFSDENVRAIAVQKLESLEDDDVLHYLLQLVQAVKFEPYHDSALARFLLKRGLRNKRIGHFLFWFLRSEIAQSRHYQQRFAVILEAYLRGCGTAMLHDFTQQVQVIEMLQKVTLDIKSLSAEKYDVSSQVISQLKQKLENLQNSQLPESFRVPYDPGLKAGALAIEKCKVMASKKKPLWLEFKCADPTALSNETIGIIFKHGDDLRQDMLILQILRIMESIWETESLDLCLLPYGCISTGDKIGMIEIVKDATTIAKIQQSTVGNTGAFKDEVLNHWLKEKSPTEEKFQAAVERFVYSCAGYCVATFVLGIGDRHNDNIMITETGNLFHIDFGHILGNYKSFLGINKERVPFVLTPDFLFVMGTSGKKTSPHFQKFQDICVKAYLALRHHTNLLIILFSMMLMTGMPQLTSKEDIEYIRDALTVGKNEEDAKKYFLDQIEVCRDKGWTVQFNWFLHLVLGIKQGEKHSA
Phosphatidylinositol 4-kinase beta, sequence (Q9UBF8 whole entry): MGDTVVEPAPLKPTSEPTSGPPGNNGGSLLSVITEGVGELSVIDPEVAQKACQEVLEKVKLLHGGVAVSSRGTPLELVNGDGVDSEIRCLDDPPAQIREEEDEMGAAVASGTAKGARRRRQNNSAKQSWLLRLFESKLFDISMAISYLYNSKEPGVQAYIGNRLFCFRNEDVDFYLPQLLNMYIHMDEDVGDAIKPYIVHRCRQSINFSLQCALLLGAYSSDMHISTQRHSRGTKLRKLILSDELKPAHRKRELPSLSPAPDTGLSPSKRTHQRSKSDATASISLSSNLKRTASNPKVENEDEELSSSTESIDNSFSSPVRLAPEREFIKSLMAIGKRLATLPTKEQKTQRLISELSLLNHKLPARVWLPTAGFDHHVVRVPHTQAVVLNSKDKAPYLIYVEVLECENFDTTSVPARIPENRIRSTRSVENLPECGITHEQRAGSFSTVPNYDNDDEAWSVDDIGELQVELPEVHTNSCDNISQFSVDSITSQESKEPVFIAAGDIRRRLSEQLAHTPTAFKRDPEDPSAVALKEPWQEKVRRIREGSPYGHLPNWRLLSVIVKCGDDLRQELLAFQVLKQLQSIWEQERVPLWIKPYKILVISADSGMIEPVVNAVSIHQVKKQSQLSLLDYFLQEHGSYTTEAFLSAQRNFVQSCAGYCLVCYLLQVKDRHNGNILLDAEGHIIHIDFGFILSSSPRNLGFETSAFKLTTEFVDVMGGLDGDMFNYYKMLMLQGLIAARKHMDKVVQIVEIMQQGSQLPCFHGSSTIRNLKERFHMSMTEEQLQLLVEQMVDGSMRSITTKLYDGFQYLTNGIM
Phosphatidylinositol 4,5-bisphosphate 3-kinase catalytic subunit beta isoform, sequence (P42338 whole entry, canonical isoform): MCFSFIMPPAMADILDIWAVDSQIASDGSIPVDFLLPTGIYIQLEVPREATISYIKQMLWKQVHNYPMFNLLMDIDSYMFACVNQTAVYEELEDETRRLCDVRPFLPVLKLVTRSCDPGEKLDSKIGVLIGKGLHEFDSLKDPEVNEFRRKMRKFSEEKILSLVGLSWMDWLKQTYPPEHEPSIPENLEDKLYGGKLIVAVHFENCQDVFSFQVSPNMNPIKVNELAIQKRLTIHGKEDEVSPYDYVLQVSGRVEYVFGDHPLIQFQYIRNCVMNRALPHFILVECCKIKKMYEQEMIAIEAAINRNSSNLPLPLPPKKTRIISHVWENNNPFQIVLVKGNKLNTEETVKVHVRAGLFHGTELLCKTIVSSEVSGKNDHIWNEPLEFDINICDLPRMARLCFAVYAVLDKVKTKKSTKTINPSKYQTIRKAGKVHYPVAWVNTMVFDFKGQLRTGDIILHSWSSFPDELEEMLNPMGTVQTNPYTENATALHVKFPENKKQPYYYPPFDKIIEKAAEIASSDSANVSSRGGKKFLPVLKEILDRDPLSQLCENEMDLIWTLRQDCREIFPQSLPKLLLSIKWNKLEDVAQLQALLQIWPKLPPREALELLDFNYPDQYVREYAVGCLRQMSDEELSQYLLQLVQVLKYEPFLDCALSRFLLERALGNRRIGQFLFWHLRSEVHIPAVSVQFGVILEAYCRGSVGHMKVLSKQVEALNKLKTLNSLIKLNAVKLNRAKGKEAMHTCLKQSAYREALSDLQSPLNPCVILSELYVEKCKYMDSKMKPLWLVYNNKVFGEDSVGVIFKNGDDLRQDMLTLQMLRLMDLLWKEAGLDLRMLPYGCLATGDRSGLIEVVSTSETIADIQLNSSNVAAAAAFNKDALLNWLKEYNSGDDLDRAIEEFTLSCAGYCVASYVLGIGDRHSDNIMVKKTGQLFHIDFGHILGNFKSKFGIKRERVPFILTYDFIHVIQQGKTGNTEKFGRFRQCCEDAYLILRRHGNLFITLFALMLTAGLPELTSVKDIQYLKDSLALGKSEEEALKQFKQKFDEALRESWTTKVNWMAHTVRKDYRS
Phosphatidylinositol 3-kinase catalytic subunit type 3, sequence (Q8NEB9 whole entry): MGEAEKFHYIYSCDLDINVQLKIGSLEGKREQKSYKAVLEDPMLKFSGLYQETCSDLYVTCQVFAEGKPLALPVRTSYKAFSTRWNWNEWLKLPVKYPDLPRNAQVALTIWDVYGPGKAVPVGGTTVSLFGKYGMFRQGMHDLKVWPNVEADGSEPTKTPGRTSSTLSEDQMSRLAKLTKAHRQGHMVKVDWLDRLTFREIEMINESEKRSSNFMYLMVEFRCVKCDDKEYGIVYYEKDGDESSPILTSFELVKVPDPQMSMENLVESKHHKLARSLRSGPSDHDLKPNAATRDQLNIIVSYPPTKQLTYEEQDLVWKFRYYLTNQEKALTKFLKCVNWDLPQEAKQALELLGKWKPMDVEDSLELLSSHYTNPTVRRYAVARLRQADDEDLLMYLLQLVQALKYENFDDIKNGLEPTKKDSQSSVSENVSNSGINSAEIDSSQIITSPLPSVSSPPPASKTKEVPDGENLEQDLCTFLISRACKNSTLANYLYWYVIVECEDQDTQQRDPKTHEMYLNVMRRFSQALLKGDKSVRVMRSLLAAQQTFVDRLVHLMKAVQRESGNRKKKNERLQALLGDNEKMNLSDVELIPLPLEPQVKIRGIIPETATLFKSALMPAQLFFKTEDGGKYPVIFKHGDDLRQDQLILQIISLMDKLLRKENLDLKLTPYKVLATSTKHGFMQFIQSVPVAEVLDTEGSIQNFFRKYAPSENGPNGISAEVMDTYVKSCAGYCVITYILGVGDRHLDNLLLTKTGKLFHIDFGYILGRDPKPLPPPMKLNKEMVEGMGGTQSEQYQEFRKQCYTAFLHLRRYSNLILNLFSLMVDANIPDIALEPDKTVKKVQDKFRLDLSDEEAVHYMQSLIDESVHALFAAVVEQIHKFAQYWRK

Compound	hepatocyte CLint at 5 µM [1]	hepatocyte CLint at 5 µM [2]	hepatocyte CLint at 5 µM [3]	hepatocyte CLint at 5 µM [4]	half-life at 5 µM [5]	half-life at 5 µM [6]	half-life at 5 µM [7]	half-life at 5 µM [8]	Ki [9]	Ki [10]	IC50 (cells [26])	IC50 (cells [27])	IC50 (VL51)	IC50 (cells [28])	IC50 (cells [29])	further results
CCOc1ccc2ccc(=O)oc2c1	50 µL/min/1e6 cells	18 µL/min/1e6 cells	45 µL/min/1e6 cells	22 µL/min/1e6 cells	17 min	47 min	18 min	39 min								
Nc1cc(C(F)F)c(-c2nc(C3CCOCC3)nc(N3C4CCC3COC4)n2)cn1	2.11 µL/min/1e6 cells	2.99 µL/min/1e6 cells	0.42 µL/min/1e6 cells	3.56 µL/min/1e6 cells	> 180 min	> 180 min	> 180 min	> 180 min	1140 nM	22 nM	171 nM	85 nM	311 nM	369 nM	118 nM	Kd [11]: 5 nM; Kd [12]: 420 nM; Kd [13]: 6450 nM; Kd [14]: 15500 nM; Kd [15]: 5600 nM; Kd [16]: > 30000 nM; Kd [17]: 6100 nM; AUC [18]: 2659 ng·h/g; AUC(0-t) at 8 h [19]: 3760 ng·h/mL; Activity [20]: Non-Toxic; Activity [21]: Non-Toxic; remaining at 3 h, 5 µM [22]: 62.4%; remaining at 3 h, 5 µM [23]: 59.9%; remaining at 3 h, 5 µM [24]: 74.5%; remaining at 3 h, 5 µM [25]: 92.9%; remaining at 1 h, 1 µM (CYP1A1): 53.3%; remaining at 1 h, 1 µM (CYP1A2): 84.2%
Nc1cc(C(F)F)c(-c2nc(C3=CCOCC3)nc(N3C4CCC3COC4)n2)cn1									125 nM	16 nM	199 nM	94 nM	150 nM	195 nM	354 nM	

Source: ChEMBL document CHEMBL5321201, “Investigation of morpholine isosters for the development of a potent, selective and metabolically stable mTOR kinase inhibitor” (Eur J Med Chem, 2023)
